Shown are actives, neighbours in structure and some others; about 2% of the full set was active somewhere.
VLA-4 inh – inhibition in human VLA-4 binding assay, primary screen, VLA-4 allosteric modulator project, MLPCN library, flow cytometry, VLA-4 expressing cells; inhibition, % (about 7 µM as worked out from the volumes in the protocol); 330,000 tested, 0.2% active; ligand binding flow cytometry; Integrin alpha-4 (Homo sapiens), P13612; in the data active = inhibition above about 50%
Granule exo inh – LAMP-1 surface exposure blockers, TALL-104 cells – cell-based, flow cytometry, MLPCN library, primary screen. TALL-104 LAMP-1 surface exposure; cells stimulated with thapsigargin and PMA. inhibition, % at 10 µM. 360,000 tested, 0.66% active;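 active = inhibition above about 55%, limit read from the data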
DAGLB inhibitor – DAGLB lipase inhibitors, primary screen, biochemical, fluorescence, HTS; 340,000 tested, 0.059% active; HEK293T DAGLB membrane lysate, EnzChek fluorogenic substrate; Diacylglycerol lipase-beta (Homo sapiens), Q8NCG7; AID 504411, 2011; inhibition, % at 5.17 µM; in the data active = inhibition above about 34%
ABCB6 inh 2 – ABCB6 transporter inhibitors, primary screen, K562-ABCB6 cells, flow cytometry, MLPCN library | AID 602162, 2011 | fluorescence ratio to DMSO, % at 10 µM | ATP-binding cassette sub-family B member 6 (Homo sapiens), Q9NP58 | 360,000 tested, 0.19% active | K562-ABCB6 porphyrin accumulation, 1 h; stronger effect = lower value;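 active = fluorescence ratio to DMSO below 75%, the collection mean minus 3 SD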;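 note: signal is porphyrin accumulated inside mitochondria; lower ratio means ABCB6 inhibition with less porphyrin fluorescence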
Target sequence (Q9NP58 whole entry, looked up): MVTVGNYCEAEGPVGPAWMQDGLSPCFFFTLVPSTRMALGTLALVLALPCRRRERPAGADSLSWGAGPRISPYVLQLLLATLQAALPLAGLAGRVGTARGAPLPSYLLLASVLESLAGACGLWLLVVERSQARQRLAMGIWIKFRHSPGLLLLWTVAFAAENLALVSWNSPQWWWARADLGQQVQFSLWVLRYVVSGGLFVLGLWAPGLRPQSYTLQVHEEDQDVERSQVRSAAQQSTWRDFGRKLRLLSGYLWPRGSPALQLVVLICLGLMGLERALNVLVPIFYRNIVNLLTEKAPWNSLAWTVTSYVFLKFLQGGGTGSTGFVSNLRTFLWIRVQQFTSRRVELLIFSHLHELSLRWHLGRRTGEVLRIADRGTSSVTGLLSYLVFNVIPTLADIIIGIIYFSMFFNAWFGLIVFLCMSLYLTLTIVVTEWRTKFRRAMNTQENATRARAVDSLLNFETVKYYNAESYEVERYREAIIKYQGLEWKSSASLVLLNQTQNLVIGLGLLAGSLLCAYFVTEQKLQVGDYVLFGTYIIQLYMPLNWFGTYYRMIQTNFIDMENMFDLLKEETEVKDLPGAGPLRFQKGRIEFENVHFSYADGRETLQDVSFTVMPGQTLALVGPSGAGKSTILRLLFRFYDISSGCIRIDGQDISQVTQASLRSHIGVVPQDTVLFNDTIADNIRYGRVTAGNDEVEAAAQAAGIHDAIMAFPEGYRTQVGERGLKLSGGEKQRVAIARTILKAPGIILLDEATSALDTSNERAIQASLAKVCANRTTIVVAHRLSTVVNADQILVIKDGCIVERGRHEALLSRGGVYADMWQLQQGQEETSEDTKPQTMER
FGF22 binding – binders of human FGF22 protein, primary screen, FGF22 synaptogenesis inhibitor project, biophysical, thermal shift, single point. 340,000 tested, 1.5% active. recombinant FGF22 thermal shift, SYPRO orange fluorescence; percent of sucrose octasulfate shift, DMSO zero. activity (Tm shift, normalised), % at 9.99 µM. AID 651658, 2012;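 active = mean Tm shift, scaled 0 neutral to 100 positive control, at about 1.3% or above, every replicate too, limit read from the data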
MT1-MMP act inh – blockers of MT1-MMP proenzyme processing, primary screen, HT1080 RFP-PRO-GFP cells, GFP/RFP fluorescence; GFP/RFP ratio fluorescence, overnight; percent of plate control window, DMSO zero; 360,000 tested, 0.061% active; GFP/RFP ratio change, % at 20 µM; AID 651647, 2012;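 active = GFP/RFP ratio change of at least 30% with cell ATP level not reduced by more than half and red fluorescence within 50% of control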
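system = RFP-PRO-GFP reporter HT1080 cells | dosing = 20 µM single dose, 1% DMSO | timing = overnight cell settling, then overnight compound exposure, 37 °C, 5% CO2 | read-out basis = GFP/RFP fluorescence ratio | controls = DMSO and RFP-L50D-GFP cell wells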
VLA-4 mod pick – retest of VLA-4 allosteric modulators, confirmation, cell-based, cherry-picked plates, U937, HUTS-21 LIBS antibody. inhibition, % at 6.7 µM. AID 2813, 2010. 1,300 tested, 2% active. shares compounds with VLA-4 inh. U937 cells, HUTS-21 LIBS mAb binding, flow cytometry; LDV ligand present at threefold Kd; in the data active = inhibition above about 40%
Large screens that a line does not name were inactive (follow-up assays come after a bar, where shown).

O=C(NCc1cccnc1)c1cc(C(=O)C2CC2)c[nH]1	none
Cc1ccc2oc(=O)n(CC(=O)N3CCOCC3)c2c1	none | VLA-4 mod pick inactive
CCC(=O)Nc1nnc(-c2ccc(Cl)s2)o1	none | VLA-4 mod pick inactive
O=C(Nc1ccc(Cl)cn1)c1cccc2ccccc12	none
CCCNC(=O)C[C@H]1CC[C@H]2[C@H](COc3ccc(NC(=O)Nc4ccccc4)cc3C(=O)N2C)O1	none (no result: VLA-4 inh, Granule exo inh, DAGLB inhibitor, ABCB6 inh 2, MT1-MMP act inh)
CCCNC(=O)N[C@H]1CC[C@H](CC(=O)N2CCN(C)CC2)O[C@H]1CO	none (no result: VLA-4 inh, Granule exo inh, DAGLB inhibitor, ABCB6 inh 2, MT1-MMP act inh)
O=C(Nc1ccccc1Cl)OCc1cncs1	none | VLA-4 mod pick inactive
CN(CC(=O)Nc1cccc(F)c1)C(=O)Cn1c(=O)oc2ccccc21	none | VLA-4 mod pick inactive
CCCC[C@@H]1C=C(C(=O)O)[C@H](c2ccc(CC)cc2)N1S(=O)(=O)c1ccc(C)cc1	none | VLA-4 mod pick inactive
Cc1ccc(NC(=O)CN2CCc3cc4c(cc3C2)OCCCO4)cc1	VLA-4 inh 54.6 | VLA-4 mod pick inactive
CCCCC[C@@H]1C=C(C(=O)O)[C@H](c2ccc3c(c2)OCO3)N1S(=O)(=O)c1ccc(C)cc1	none | VLA-4 mod pick inactive
C[C@H](CO)N1C[C@H](C)[C@H](CN(C)S(=O)(=O)c2ccc(F)cc2)Oc2ccc(NC(=O)CCN3CCOCC3)cc2C1=O	none (no result: VLA-4 inh, Granule exo inh, DAGLB inhibitor, ABCB6 inh 2, MT1-MMP act inh)
COc1ccc(NC(=O)Nc2ccc3c(c2)C(=O)N([C@H](C)CO)C[C@H](C)[C@H](CN(C)S(=O)(=O)c2ccc(Cl)cc2)O3)cc1	none (no result: VLA-4 inh, Granule exo inh, DAGLB inhibitor, ABCB6 inh 2, MT1-MMP act inh)
N#Cc1c2c(c(-n3cnc4ccccc43)n3c1nc1ccccc13)CCC2	VLA-4 inh 94 (no result: FGF22 binding) | VLA-4 mod pick inactive
CCCCOC(=O)C1=C(C)N(C)C(=O)NC1c1cc2c(cc1Br)OCO2 (stereo not given)	none (no result: VLA-4 inh)
COC(=O)[C@]1(Cc2ccccc2)N[C@H](CN(C)S(=O)(=O)c2ccc(C(F)(F)F)cc2)[C@@H]2C(=O)N(Cc3ccccc3)C(=O)[C@@H]21	none | VLA-4 mod pick inactive
O=C(O)c1nn2c(C(F)(F)F)cc(-c3cccs3)nc2c1Cl	none | VLA-4 mod pick inactive
O=C(c1ccccc1)N1CCN(C(=O)c2ccc([N+](=O)[O-])cc2)CC1	none (no result: FGF22 binding) | VLA-4 mod pick inactive
C[C@@H]1CCCCO[C@@H](CN(C)C(=O)Nc2ccc(C(F)(F)F)cc2)[C@@H](C)CN([C@H](C)CO)C(=O)c2cc(NC(=O)Nc3ccc(F)cc3)ccc2O1	none (no result: VLA-4 inh, Granule exo inh, DAGLB inhibitor, ABCB6 inh 2, MT1-MMP act inh)
CC(C)(C)NCC(O)CON=C1c2ccccc2-c2ccccc21 (stereo not given)	VLA-4 inh 55 | VLA-4 mod pick inactive
O=C(O)c1cccc(Nc2nc(-c3ccccc3)nc3ccccc23)c1	none
COC(=O)[C@]1(Cc2ccccc2)N[C@H](CN(C)S(=O)(=O)c2ccc(C(C)(C)C)cc2)[C@@H]2C(=O)N(Cc3ccccc3)C(=O)[C@@H]21	none | VLA-4 mod pick inactive
CCCCC[C@@H]1C=C(C(=O)O)[C@H](c2ccc(OC)c(OC)c2)N1S(=O)(=O)c1ccc(C)cc1	none | VLA-4 mod pick inactive
O=C(NC1CCCC1)[C@H]1[C@H](CO)[C@H]2Cn3c(ccc(-c4ccncc4)c3=O)[C@H]2N1CCc1ccccc1	none (no result: VLA-4 inh, Granule exo inh, DAGLB inhibitor, ABCB6 inh 2, MT1-MMP act inh)
Cc1noc(C)c1S(=O)(=O)N(C)C[C@H]1Oc2ccc(NC(=O)Nc3ccc(C(F)(F)F)cc3)cc2CC(=O)N([C@@H](C)CO)C[C@H]1C	none (no result: VLA-4 inh, Granule exo inh, DAGLB inhibitor, ABCB6 inh 2, MT1-MMP act inh)
O=C(OCc1cncs1)c1ccccc1Cl	none
CCCCC[C@@H]1C=C(C(=O)O)[C@H](c2ccc(CC)cc2)N1S(=O)(=O)c1ccc(C)cc1	none | VLA-4 mod pick inactive
Cc1ccc(S(=O)(=O)N2[C@@H](c3cccc(C)c3)C(C(=O)O)=C[C@H]2C(C)(C)C)cc1	none | VLA-4 mod pick inactive
C[C@@H]1CN([C@@H](C)CO)C(=O)c2cccc(NS(=O)(=O)c3ccc(Cl)cc3)c2O[C@@H]1CN(C)S(=O)(=O)c1ccc(Cl)cc1	none (no result: VLA-4 inh, Granule exo inh, DAGLB inhibitor, ABCB6 inh 2, MT1-MMP act inh)
CCOc1ccc(N(CC(=O)Nc2ccc(C)c(C)c2)S(=O)(=O)c2c(C)[nH]c(=O)[nH]c2=O)cc1	none | VLA-4 mod pick inactive
CCOCCCNC(=S)N1CCN(c2nc(-c3ccccc3)cs2)CC1	none
COc1cc(NC(=O)c2cccs2)c(OC)cc1NC(=O)c1cccs1	none (no result: FGF22 binding)
COc1ccc(C(=O)NNC(=O)CSc2nnc3ccccn23)cc1OC	none
CCCCC[C@@H]1C=C(C(=O)O)[C@H](c2cccc(C)c2)N1S(=O)(=O)c1ccc(C)cc1	none | VLA-4 mod pick inactive
Cc1ccc(S(=O)(=O)N(C)C[C@@H]2Oc3ccc(NC(=O)CCC(F)(F)F)cc3C(=O)N([C@H](C)CO)C[C@@H]2C)cc1	none (no result: VLA-4 inh, Granule exo inh, DAGLB inhibitor, ABCB6 inh 2, MT1-MMP act inh)
CC(C)(C)c1nnc(NC(=O)NS(=O)(=O)c2ccccc2)s1	VLA-4 inh 73 (no result: FGF22 binding) | VLA-4 mod pick inactive
C[C@@H]1CN([C@@H](C)CO)C(=O)c2cccc(NC(=O)C3CC3)c2O[C@H]1CN(C)C(=O)Nc1ccc(C(F)(F)F)cc1	none (no result: VLA-4 inh, Granule exo inh, DAGLB inhibitor, ABCB6 inh 2, MT1-MMP act inh)
O=C(O)c1ccc2c(c1)C(=O)N(c1cccc3ccccc13)C2=O	VLA-4 inh 57.8 | VLA-4 mod pick inactive
CC12CCC3c4ccc(O)cc4CCC3C1CCC2=O (stereo not given)	VLA-4 inh 54.5 | VLA-4 mod pick inactive
O=C(C[C@@H]1CC[C@@H](NC(=O)Cc2ccccn2)[C@H](CO)O1)NCCc1ccccc1	none (no result: VLA-4 inh, Granule exo inh, DAGLB inhibitor, ABCB6 inh 2, MT1-MMP act inh)
COc1c(CC=C(C)C)cc(C2CC(=O)c3c(O)cc(O)cc3O2)cc1CC=C(C)C (stereo not given)	none
O=C(Nc1ccccc1)Nc1cccc2cccnc12	VLA-4 inh 69 (no result: FGF22 binding) | VLA-4 mod pick inactive
Cc1ccc(S(=O)(=O)Nc2ccc3c(c2)C(=O)N([C@@H](C)CO)C[C@H](C)[C@H](CN(C)S(=O)(=O)c2ccc(F)cc2)O3)cc1	none (no result: VLA-4 inh, Granule exo inh, DAGLB inhibitor, ABCB6 inh 2, MT1-MMP act inh)
CCCC[C@@H]1C=C(C(=O)O)[C@H](c2ccc(Br)cc2)N1S(=O)(=O)c1ccc(C)cc1	none | VLA-4 mod pick inactive
N#CC1(NC(=O)COc2ccccc2[N+](=O)[O-])CCCCC1	none
COc1ccc(C(=O)NC(=S)Nc2ccccc2[N+](=O)[O-])cc1OC	none
COc1ccc([C@H]2C(C(=O)O)=C[C@@H](C(C)(C)C)N2S(=O)(=O)c2ccccc2)cc1	none | VLA-4 mod pick inactive

High-throughput results deposited in PubChem by several laboratories.
